These results are taken from PubChem BioAssay AID743247 (Broad Institute, 2014).

Structures are written as SMILES. Several values for one entry are separate records, joined by “and”; a condition that tells them apart may be missing. Identical values can stand only once. In all, about 350,000 compounds went through this assay and about 300 (0.086%) were called active.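 Rule for the calls: active = mean inhibition across replicates of 30% or more, regardless of how many single replicates reach that level; inconclusive = mean under 30% yet at least half of replicates reach 30%; inactive = the rest.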 The full list was thinned out, with actives kept by preference.

For orientation: inhibition means the relative decrease from the control value, in per cent.

The nature of the test: inhibitors of fibronectin matrix deposition, primary screen, AH1F cells, Alexa488-fibronectin fluorescence, plate reader (AID 743247).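 Note: positive control wells lacked labelled fibronectin entirely.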 The note with it: AH1F fibroblasts, overnight, at 12.6 µM, stronger effect = higher value. The method, boiled down:
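material = AH1F fibroblast monolayer depositing Alexa488-labelled fibronectin into matrix | amount = 10000 AH1F cells/well | buffer or medium = DMEM plus 2% serum, read in PBS | incubation = 1 h cell adhesion before compound, then overnight fibronectin incubation | detection = fluorescence at 485 nm excitation, 525 nm emission | evaluation = percent inhibition as loss of matrix-bound fibronectin fluorescence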
As to `C[C@H](CO)N1C[C@H](C)[C@@H](CN(C)Cc2ccncc2)Oc2cc(Br)ccc2S1(=O)=O`, the inhibition is -7.26% (inactive).

In the case of `Cc1ccc(S(=O)(=O)Nc2ccc3c(c2)C(=O)N([C@@H](C)CO)C[C@@H](C)[C@@H](CN(C)Cc2ccc(C(F)(F)F)cc2)OCCCC[C@@H](C)O3)cc1`, the inhibition was 7.11% (inactive). As for `CCCNC(=O)C[C@H]1CC[C@@H]2[C@H](COc3ccc(NC(=O)c4ccc(OC)cc4)cc3C(=O)N2C)O1`, the figure is 10.3% (inactive); as for `C[C@@H]1C(=O)N[C@H](c2ccc3c(c2)OCO3)CC=CC[C@H](C)Oc2ccccc2C(=O)N1C` (mixture of isomers), -8.64% (inactive); as for `N#Cc1ccc(-c2ccc(C3[C@@H]4CN(S(=O)(=O)c5cccc(Cl)c5)C[C@H]3N4)cc2)cc1` (some centres undefined), -6.82% (inactive). As for `CCS(=O)(=O)Nc1ccc2c(c1)C(=O)N(C)[C@@H]1CC[C@@H](CC(=O)NC)O[C@H]1CO2`, the figure is 6.61% (inactive). The same measure for `CO[C@H]1CN(C)C(=O)c2ccc(NC(=O)C3CC3)cc2OC[C@@H](C)N(C(=O)c2ccccn2)C[C@@H]1C`: 2.68% (inactive). For `O=C(C[C@@H]1CC[C@@H](NC(=O)Nc2ccc(F)cc2)[C@H](CO)O1)NCCN1CCCC1`, the inhibition is 0.829% (inactive). The same measure for `Cc1ccc(Nc2nc(N)nc(CSc3nnc(C)s3)n2)cc1`: -6.84% (inactive); for `CCCC(=O)Nc1ccc2c(c1)OC[C@H](C)N(C(=O)CC)C[C@H](C)[C@@H](OC)CN(C)C2=O`: -4.46% (inactive); for `O=C(C[C@@H]1C=C[C@@H](NC(=O)c2cccnc2)[C@H](CO)O1)NCc1ccncn1`: 11.1% (inactive).

With `CC(=O)Nc1cccc2c1O[C@@H](CN(C)C(C)=O)[C@@H](C)CN(C)C2=O`, the inhibition was -3.62% (inactive). As for `CCCc1cn(CC[C@H]2CC[C@@H](NC(=O)C3CCOCC3)[C@@H](CO)O2)nn1`, the figure is 0.091% (inactive); as for `C[C@H]1CN(C)C(=O)c2cccc(N(C)C)c2O[C@@H]1CN(C)C`, -26.9% (inactive). For `C[C@@H]1CN([C@H](C)CO)C(=O)c2ccccc2-c2ccccc2CO[C@H]1CN(C)S(=O)(=O)c1ccsc1`, the inhibition is 1.86% (inactive). Consider `CC(C)[C@@H]1COCc2cn(nn2)CC[C@@H](C)C(=O)N1`, for which the inhibition is -0.112% (inactive). In the case of `COc1ccc(S(=O)(=O)Nc2ccc3c(c2)C(=O)N(C)C[C@@H](OC)[C@H](C)CN(C(=O)NC(C)C)[C@H](C)CO3)cc1`, the inhibition was 6.84% (inactive).

On to `CC(C)NC(=O)N[C@@H]1CC[C@H](CC(=O)NC2Cc3ccccc3C2)O[C@H]1CO`, for which the inhibition was 10.9% (inactive).

Turning to `COCC(=O)Nc1ccc2c(c1)OC[C@H](C)N(C)C[C@H](C)[C@@H](OC)CN(C)C2=O`, the inhibition is -14.1% (inactive). The same measure for `O=C(C1CCCCC1)N1CC(=O)N2[C@H](CO)[C@H](c3ccc(-c4ccccc4F)cc3)[C@H]2C1`: -7.64% (inactive). As for `C[C@H](CO)N1C[C@H](C)[C@@H](CN(C)S(C)(=O)=O)Oc2cc(C#CC3CC3)ccc2S1(=O)=O`, the figure is 5.58% (inactive); as for `O=C(Nc1nc(-c2ccncc2)cs1)C1COc2ccccc2O1` (centres undefined), 30.8% (active). The same measure for `O=C(OCc1ccc(-c2ccccc2)cc1)c1cccc(O)c1`: 7.52% (inactive); for `C[C@H]1CN(C)C(=O)c2cc(N(C)C)ccc2O[C@H]1CN(C)C(=O)OC(C)(C)C`: -2.56% (inactive). For `CO[C@@H]1CN(C)C(=O)c2cc(NC(=O)c3cccc(Oc4ccccc4)c3)ccc2OC[C@H](C)NC[C@@H]1C`, the inhibition was 15.5% (inactive).

As to `O=C1N[C@H](c2ccccc2)COCc2cn(nn2)CC[C@H]1Cc1cccc(Cl)c1`, the inhibition is -1.96% (inactive). As for `O=C(C[C@@H]1CC[C@H](NC(=O)C2CCC2)[C@@H](CO)O1)NC1CCCCC1`, the figure is -5.05% (inactive); as for `CC(C)C#Cc1ccc2c(c1)O[C@@H](CN(C)C(=O)C1CCC1)[C@@H](C)CN([C@@H](C)CO)S2(=O)=O`, -2.23% (inactive); as for `C[C@@H]1CC=CC[C@@H](c2ccccc2)NC(=O)[C@H](C)N(C)C(=O)c2ccccc2O1` (mixture of isomers), -2.82% (inactive). As for `CCc1nc2c(OCCOc3ccccc3)cccn2c1N(C)C(=O)c1ccccc1F`, the figure is -0.297% (inactive); as for `C[C@@H]1CN([C@@H](C)CO)C(=O)Cc2cc(NC(=O)Nc3ccc4c(c3)OCO4)ccc2O[C@H]1CN(C)S(=O)(=O)c1ccccc1`, 0.36% (inactive). As for `CN(C)CC(=O)N[C@@H]1CC[C@H](CCn2cc(C3CCCC3)nn2)O[C@H]1CO`, the figure is 5.53% (inactive). Take `CNC[C@H]1Oc2ccc(NC(=O)NC(C)C)cc2C(=O)N(C)C[C@@H]1C`: the inhibition was -10.1% (inactive). The same measure for `COc1ccc(S(=O)(=O)N2C[C@@H](O)COC[C@H]3O[C@@H](CC(=O)NCCN4CCCCC4)CC[C@@H]32)cc1`: -7.51% (inactive); for `C/C(=N/NC(=O)C1COc2ccccc2O1)c1ccco1` (centres undefined): -7.65% (inactive); for `N#C[C@H]1[C@H](c2ccccc2-c2ccc(F)cc2)[C@H](CO)N1C(=O)Cc1ccncc1`: -14.3% (inactive). The same measure for `COc1ccccc1NC(=O)N1[C@@H]2CNC[C@H]1C2c1ccc(-c2ccccc2C)cc1` (some centres undefined): -3.3% (inactive).

`O=C(C1CCOCC1)N1CC(=O)N2[C@H](CO)[C@@H](c3ccc(C#CC4CCCC4)cc3)[C@H]2C1`: the inhibition is -4.97% (inactive). As for `CCCNC(=O)Nc1ccc2c(c1)C(=O)N(C)C[C@@H](OC)[C@@H](C)CN(Cc1ccccn1)[C@@H](C)CO2`, the figure is 0.86% (inactive). As for `CCOC(=O)C1CCCN(Cc2nc(N)nc(Nc3ccc(C)cc3)n2)C1` (centres undefined), the figure is -4.21% (inactive). The same measure for `Cc1ccc(Nc2nnc(SCc3ccccc3)s2)cc1`: 30.3% (active); for `O=C(C[C@H]1C=C[C@@H](NC(=O)c2ccc(F)cc2)[C@@H](CO)O1)NCCc1ccncc1`: 10.9% (inactive).

Regarding `O=C(C[C@H]1C[C@H]2c3cc(NC(=O)NC4CCCC4)ccc3O[C@H]2[C@@H](CO)O1)NCc1ccc(-c2ccccc2)cc1`, the inhibition was -25.6% (inactive).

Regarding `COc1ccc(Nc2nc(N)nc(CSC(=S)N3CCC(C)CC3)n2)cc1`, the inhibition is 4.46% (inactive). Regarding `COC(=O)C[C@H]1CC[C@@H]2[C@@H](COc3ccc(NC(=O)Nc4ccc(Cl)cc4)cc3C(=O)N2C)O1`, the inhibition was -17.5% (inactive).

In the case of `C[C@@H]1COCc2cn(nn2)CC[C@H](C)C(=O)N1`, the inhibition is -2.55% (inactive). As for `O=C(c1cnccn1)N1CC(=O)N2[C@H](C1)[C@@H](c1ccc(C#CC3CCCC3)cc1)[C@@H]2CO`, the figure is 0.368% (inactive).

For the compound `O=C(C1CCC1)N1CC[C@H]2[C@H](CO)Nc3ccc(-c4cccc(F)c4)cc3[C@H]21`, the inhibition was -4.67% (inactive). As for `CC(C)NC(=O)Nc1ccc2c(c1)CC(=O)N(C)C[C@@H](C)[C@@H](CN(C)C(=O)OC(C)(C)C)O2`, the figure is -1.15% (inactive). The same measure for `CCOC(=O)c1cnc(SCc2nc(N)nc(Nc3ccc(OC)cc3)n2)nc1N`: 14.2% (active); for `O=C(N[C@@H]1CC[C@H](CCn2cc(-c3ccccc3)nn2)O[C@H]1CO)c1cnccn1`: 15% (inactive).

`CS(=O)(=O)Nc1ccc2c(c1)[C@H]1C[C@@H](CC(=O)N3CCOCC3)O[C@@H](CO)[C@H]1O2`: the inhibition is -0.107% (inactive). The same measure for `CS(=O)(=O)N1C[C@@H]2C(c3ccccc3)[C@H](C1)N2CC(F)(F)F` (some centres undefined): -13.1% (inactive); for `CC(C)NC(=O)N(C)C[C@@H]1OCCCC[C@H](C)Oc2ccc(NC(=O)Nc3ccccc3)cc2C(=O)N([C@H](C)CO)C[C@@H]1C`: 1.11% (inactive). Regarding `CCCN1C[C@@H](C)[C@@H](OC)CN(C)C(=O)c2cc(NC(=O)Nc3cccc(F)c3)ccc2OC[C@@H]1C`, the inhibition was -5.97% (inactive). With `C[C@H]1CN([C@@H](C)CO)C(=O)c2c(c3ccccc3n2C)-c2ccccc2CO[C@@H]1CN(C)C(=O)Nc1ccnc(N2CCOCC2)c1`, the inhibition is 4.14% (inactive). As for `C[C@H](CO)N1C[C@H](C)[C@@H](CN(C)Cc2ccc(Cl)c(Cl)c2)Oc2ccc(NC(=O)Cn3cnnn3)cc2CC1=O`, the figure is -6.99% (inactive); as for `CCCC(=O)Nc1ccc2c(c1)OC[C@H](C)N(CCc1ccccc1)C[C@H](C)[C@@H](OC)CN(C)C2=O`, -9.33% (inactive).

For `CC[C@@H]1CC=CC[C@H](C)Oc2ccccc2C(=O)N(C)[C@H](Cc2ccccc2)C(=O)N1` (mixture of isomers), the inhibition is -1.05% (inactive).

As to `COc1ccc2c3c(n(C)c2c1)[C@H](CO)N(C)CC31CN(S(=O)(=O)c2cccc(C)c2)C1`, the inhibition was 11.9% (inactive). For `CNC[C@H]1Oc2ccc(NC(=O)Nc3ccc(F)cc3)cc2C(=O)N([C@@H](C)CO)C[C@@H]1C`, the inhibition is -0.84% (inactive). The same measure for `O=C(C[C@H]1C[C@H]2c3cc(NC(=O)CC4CC4)ccc3O[C@H]2[C@H](CO)O1)NCc1cc(F)ccc1F`: -4.07% (inactive); for `O=C(Nc1ccc(C(F)(F)F)cc1)N1[C@@H]2CNC[C@H]1C2c1ccc(-c2ccncc2)cc1` (some centres undefined): -4.68% (inactive) and -6.18% (inactive); for `CNC[C@@H]1Oc2ccc(NC(C)=O)cc2CC(=O)N(C)C[C@@H]1C`: -0.299% (inactive). As for `COCC(=O)N(C)C[C@H]1[C@@H](c2ccccc2)[C@H](CO)N1C(=O)Cc1ccncc1`, the inhibition is -3.58% (inactive). As for `O=C1N[C@H](c2ccccc2)COCc2cn(nn2)CC[C@@H]1Cc1ccc(Cl)cc1`, the figure is -8.81% (inactive).

Consider `CCc1nc2c(OCCOc3ccccc3)cccn2c1N(C)C(=O)c1ccc(OC)cc1`, for which the inhibition was 5.55% (inactive). As for `CC(=O)N1[C@H](CO)[C@@H](c2ccc(-c3ccc(F)cc3)cc2)[C@H]1CNC(=O)C1CC1`, the figure is -16% (inactive); as for `C[C@@H](NC(=O)C[C@@H]1C[C@H]2c3cc(NC(=O)C4CCC4)ccc3O[C@H]2[C@@H](CO)O1)c1ccccc1`, 17.4% (inactive); as for `CCCNC(=O)N1[C@@H]2CNC[C@H]1C2c1ccc(-c2cccc(C)c2)cc1` (some centres undefined), -3.69% (inactive) and -7.75% (inactive). The same measure for `COc1ccc2c3c([nH]c2c1)[C@@H](CO)N(C)CC31CCN(S(=O)(=O)c2ccc(C)cc2)CC1`: 3.31% (inactive); for `Cc1ccc(Nc2nnc(SC(C)C(=O)NC3CC3)s2)cc1` (centres undefined): 9.55% (inactive); for `CO[C@@H]1CN(C)C(=O)c2cc(NC(=O)C3CC3)ccc2OC[C@@H](C)N(C(=O)NC(C)C)C[C@@H]1C`: -0.851% (inactive).

Regarding `CC[C@H]1CC=CC[C@@H](C)Oc2ccccc2C(=O)N(C)[C@H](Cc2ccccc2)C(=O)N1` (mixture of isomers), the inhibition is 0.881% (inactive). Take `O=C(C[C@@H]1CC[C@@H]2[C@H](COC[C@@H](O)CN2C(=O)c2ccccc2F)O1)N1CCOCC1`: the inhibition is -11.5% (inactive). For the compound `CN1c2ccc(-c3cccc(C#N)c3)cc2[C@H]2[C@H](CCN2S(=O)(=O)c2cccc(F)c2)[C@@H]1CO`, the inhibition was 13.8% (inactive). As to `Cc1cccc(-n2ncc(Cl)c(Cl)c2=O)c1`, the inhibition was 51.7% (active). As for `O=C1NCCCOCc2cn(nn2)CC[C@@H]1Cc1ccc(-c2ccccc2)cc1`, the figure is 1.3% (inactive). As for `COc1cccc(-c2cnc3c(c2)C(=O)N([C@@H](C)CO)C[C@@H](C)[C@@H](CN(C)Cc2ccc(C(=O)O)cc2)O3)c1`, the figure is -19.8% (inactive).
